Published values pooled from the literature.
Protocols differ between the studies behind these lines.
Cell line: A549
Observed: cell growth or viability

N.N.[Cl][Pt][Cl]  IC50: 1.2 µM
C#CC[C@@H]1NC(=O)[C@@H](CCCNC(=N)N)NC(=O)[C@H]([C@@H](C)O)NC(=O)[C@@H](CCCN)NC(=O)[C@H](Cc2ccccc2)NC(=O)[C@@H](Cc2ccccc2)NC1=O  IC50 (ATP luminescence): > 100 µM
CC(C)C[C@H](NC(=O)[C@H](CCCCN)NC(=O)CN)C(=O)N[C@@H](C)C(=O)N[C@@H](CCCCN)C(=O)N[C@@H](CCCCN)C(=O)N[C@@H](CC(C)C)C(=O)N[C@@H](Cc1ccccc1)C(=O)N[C@@H](CCCCN)C(=O)N[C@@H](CCCCN)C(=O)N[C@@H](CC(C)C)C(=O)N[C@@H](CCCCN)C(=O)N[C@@H](Cc1ccc(O)cc1)C(N)=O  IC50 (MTT; 24 h): 356 µM
N.N.[Cl][Pt][Cl]  IC50 (MTT; 72 h): 50.8 µM
C[C@H](NC(=O)[C@H](Cc1c[nH]cn1)NC(=O)[C@H](Cc1c[nH]c2ccccc12)NC(=O)[C@H](CCCCN)NC(=O)[C@H](Cc1c[nH]c2ccccc12)NC(=O)[C@H](Cc1c[nH]c2ccccc12)NC(=O)[C@H](CCCNC(=N)N)NC(=O)[C@H](Cc1c[nH]c2ccccc12)NC(=O)[C@H](Cc1c[nH]cn1)NC(=O)[C@@H](N)CCCNC(=N)N)C(=O)N[C@@H](CCCNC(=N)N)C(=O)N[C@@H](Cc1c[nH]c2ccccc12)C(=O)N[C@@H](Cc1c[nH]c2ccccc12)C(N)=O  IC50 (MTT; 24 h): 49 µM
CC(C)[C@@H]1NC(=O)[C@@H](CCCNC(=N)N)NC(=O)[C@H]([C@@H](C)O)NC(=O)[C@@H](CCCNC(=N)N)NC(=O)[C@H](Cc2ccccc2)NC(=O)[C@@H](Cc2ccccc2)NC1=O  IC50 (ATP luminescence): 61.7 µM
CC(C)C[C@H](NC(=O)[C@H](CO)NC(=O)[C@H](CO)NC(=O)CNC(=O)[C@@H]1CCCN1C(=O)[C@H](Cc1ccc(O)cc1)NC(=O)[C@H](CC(C)C)NC(=O)[C@H](CO)NC(=O)[C@H](CS)NC(=O)[C@H](CC(C)C)NC(=O)[C@@H](N)CC(C)C)C(=O)O  IC50 (MTT; 72 h): > 100 µM
N.N.[Cl][Pt][Cl]  IC50 (MTT; 48 h): 15.8 µM
CC(C)C[C@H](NC(=O)[C@H](CC(C)C)NC(=O)[C@H](CCCCN)NC(=O)[C@H](CCCCN)NC(=O)[C@H](Cc1ccccc1)NC(=O)[C@H](CC(C)C)NC(=O)[C@H](CCCCN)NC(=O)[C@H](CCCCN)NC(=O)[C@H](CC(C)C)NC(=O)[C@H](CC(C)C)NC(=O)[C@H](CCCCN)NC(=O)[C@@H](N)CCCNC(=N)N)C(=O)N[C@@H](CCCCN)C(N)=O  IC50 (MTT; 24 h): 20 µM
